Source: ChEMBL document CHEMBL4732130, “Synthesis and characterization of 1,2,4-triazolo[1,5-a]pyrimidine-2-carboxamide-based compounds targeting the PA-PB1 interface of influenza A virus polymerase” (Eur J Med Chem, 2021)
Values after ≈ are worked out from the molar mass of the structure shown. Values joined by “and” are separate entries in the source; they are usually repeats but may differ in a detail not shown here. Identical values can stand only once.

Tests used:
[1] = Inhibition of Influenza A virus 6His-tagged PA (239 to 716 residues)/GST-tagged PB1 (1 to 25 residues) expressed in Escherichia coli BL21 pLysS protein-protein interaction using 3,3',5,5'tetramethylbenzedine as substrate by ELISA
Influenza A virus = test: Antiviral activity against Influenza A virus A/PR/8/34 (H1N1) infected in MDCK cells assessed as reduction in plaque formation treated 1 hr post viral infection and measured after 48 hrs post-infection by toluidine blue staining based plaque reduction assay; assay type: functional, organism-based; conditions: A/Puerto Rico/8/1934(H1N1)
MDCK = test: (§1) Cytotoxicity against dog MDCK cells assessed as reduction in cell viability incubated for 48 hrs by MTT assay; assay type: cell-based, Canis lupus familiaris; conditions: mdck, 48 h
Outline: (§2)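 MDCK cells seeded at 2 × 10^4/well and grown 24 h, then given serial compound dilutions in DMEM with 10% FBS (DMSO control) for 48 h at 37 °C. MTT (5 mg/mL stock) added for 4 h, cells solubilised overnight, OD read at 620 nm. […] Mean ± SD of ≥3 independent experiments in duplicate.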

[2] = as §1; assay type: cell-based, Canis lupus familiaris; conditions: MDCK cells; outline: as §2
[3] = molecular target: RNA-directed RNA polymerase (Influenza A virus (strain A/Puerto Rico/8/1934 H1N1), UniProt P03428+P03431+P03433); test: Inhibition of RdRP activity in Influenza A virus A/PR/8/34 (H1N1) infected in HEK293T cells co-transfected with NP/PA/PB1/PB2/pPolI-Flu-ffLuc/pRL-SV40 incubated for 24 hrs by minireplicon based dual luciferase assay; assay type: cell-based, Influenza A virus (A/Puerto Rico/8/1934(H1N1))
Outline: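 HEK293T cells (2 × 10^5/well) plated overnight, then calcium-phosphate transfected with PB1, PB2, PA and NP plasmids (100 ng each), pPolI-Flu-ffLuc reporter (50 ng; WSN segment 8 noncoding ends) and pRL-SV40 (50 ng), with compound or DMSO present. Medium replaced at 5 h with compound-containing DMEM. Dual luciferase read at 24 h. Firefly normalised to Renilla, DMSO set as 100% polymerase activity.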

[4] = Equilibrium solubility of the compound in phosphate buffer at pH 7.4 incubated for 2 hrs; assay type: physicochemical; conditions: for solubility thermodynamic at 2 h: phosphate buffer, pH 7.4; for solubility: buffer, pH 7.4, 2 h, 2 h
[5] = Metabolic stability in human liver microsomes assessed as compound remaining at 10 uM preincubated for 5 mins followed by NADPH addition and measured after 60 mins by LC-MS/MS analysis; assay type: ADME, Microsome; conditions: time 65 min, read-out: Stabilty
Outline: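 Compound at 10 µM preincubated 5 min at 37 °C with human liver microsomes (1 mg/mL) in 0.1 M phosphate, pH 7.4. Reaction started with 2 mM NADPH. Samples taken at 0, 10, 20, 40 and 60 min, quenched in cold acetonitrile containing labetalol internal standard, and centrifuged. Analysed by LC-MS/MS (Q-TOF) for percent unchanged compound and metabolites. Half-life and intrinsic clearance estimated.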

[6] = Protein binding in human plasma assessed as unbound fraction at 5 uM incubated for 4 hrs by UPLC/MS-MS based rapid equilibrium dialysis method; assay type: ADME, cell-free
Outline: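 Compound at 5 µM in human plasma, dialysed against buffer by rapid equilibrium dialysis for 4 h at 37 °C. Chamber aliquots matrix-matched, precipitated with acetonitrile, and quantified by UPLC-MS/MS peak areas.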

[7] = Cytotoxicity in dog MDCK cells assessed as reduction in cell viability incubated for 24 to 120 hrs by MTT assay; assay type: cell-based, Canis lupus familiaris; conditions: time 24-120 hrs

| Structure (SMILES) | IC50 [1] [µM] | EC50 (Influenza A virus) [µM] | CC50 (MDCK) [µM] | other results |
| --- | --- | --- | --- | --- |
| Cc1cc(-c2ccccc2)n2nc(C(=O)Nc3c(C(N)=O)sc4ccccc34)nc2n1 | > 200 | 22 | > 250 |  |
| CCC1CCc2c(sc(NC(=O)c3nc4nc(C)cc(-c5ccccc5)n4n3)c2C(N)=O)C1 (stereo not given) | > 200 | 15 | > 250 |  |
| Cc1cc(-c2ccccc2)n2nc(C(=O)Nc3sc(C)c(C)c3C(N)=O)nc2n1 | > 200 | > 50 | > 250 |  |
| Cc1cc(-c2ccccc2)nc2nc(C(=O)Nc3sc4c(c3C(=O)O)CCCCC4)nn12 | 18 | 70 | > 250 |  |
| Cc1cc(-c2ccccc2)n2nc(C(=O)Nc3sc4c(c3C(=O)O)CCCCC4)nc2n1 | 19 | 50 | > 250 |  |
| NC(=O)c1ncn([C@@H]2O[C@H](CO)[C@@H](O)[C@H]2O)n1 [RIBAVIRIN] |  | 10 |  | CC50 at 48 h [2]: > 250 µM; EC50 [3]: 24 µM |
| Cc1cc(-c2ccccc2)nc2nc(C(=O)Nc3c(C(N)=O)sc4ncccc34)nn12 | > 200 | 43 | 51 |  |
| CC(=O)[C@H]1CC[C@H]2[C@@H]3CCC4=CC(=O)CC[C@]4(C)[C@H]3CC[C@]12C [PROGESTERONE] |  |  |  | solubility thermodynamic at 2 h [4]: 6.5 µM (≈ 2.04 µg/mL) |
| COc1cc2nc(N3CCN(C(=O)c4ccco4)CC3)nc(N)c2cc1OC [PRAZOSIN] |  |  |  | solubility thermodynamic at 2 h [4]: 62.8 µM (≈ 24.1 µg/mL) |
| Cc1cc(-c2ccccc2)n2nc(C(=O)Nc3ccccc3C(N)=O)nc2n1 | 11 | > 100 | > 250 | solubility [4]: 17.6 uM and 6.55 ug ml-1 |
| Cc1cc(-c2ccccc2)n2nc(C(=O)Nc3sc4c(c3C(N)=O)CCC4)nc2n1 | 6.2 | 22 | > 250 |  |
| Cc1cc(-c2ccccc2)nc2nc(C(=O)Nc3nc4ccccc4s3)nn12 | > 200 |  | 233 |  |
| Cc1cc(-c2ccccc2)n2nc(C(=O)Nc3sc4c(c3C(N)=O)CCCC4)nc2n1 | 15 | 32 | > 250 |  |
| Cc1cc(-c2ccccc2)nc2nc(C(=O)Nc3ccccc3C(N)=O)nn12 | 7 | 31 | > 250 | remaining at 1 h, 10 µM [5]: 76%; EC50 [3]: 5.8 µM; solubility [4]: 82.2 uM and 30.6 ug ml-1; Fu [6]: 22.45% |
| Cc1cc(-c2ccccc2)n2nc(C(=O)Nc3c(C(N)=O)sc4c3CCCCC4)nc2n1 | > 200 | > 50 | 90 |  |
| COc1ccc(C(=O)Nc2nc3n(n2)C(c2ccccc2)C=C(C)N3)cc1 (stereo not given) |  | > 100 |  | CC50 [7]: > 250 µM |
| Cc1cc(-c2ccccc2)n2nc(C(=O)Nc3sc4c(c3C(=O)Nc3ccccn3)CCCCC4)nc2n1 | 23 | 48 | > 250 |  |
| Cc1cc(-c2ccccc2)n2nc(C(=O)Nc3ccsc3C(N)=O)nc2n1 | 31 | 43 |  | CC50 at 48 h [2]: 250 µM |
| Cc1cc(-c2ccccc2)n2nc(C(=O)Nc3nc4ccccc4s3)nc2n1 | 21 | > 50 | > 250 |  |
| Cc1cc(-c2ccccc2)nc2nc(C(=O)Nc3ccsc3C(N)=O)nn12 | 50 | > 100 | 240 |  |
| Cc1cc(-c2ccccc2)n2nc(C(=O)Nc3sc4ccccc4c3C(N)=O)nc2n1 | > 200 | 49 | > 250 |  |
| Cc1cc(-c2ccccc2)n2nc(C(=O)Nc3c(C(N)=O)sc4ncccc34)nc2n1 | 3.3 | > 100 | > 250 |  |
